ChEMBL document CHEMBL5321236, “Fluoro-labelled sp2-iminoglycolipids with immunomodulatory properties” (Eur J Med Chem, 2023)
Active and inactive are the calls of the source. The calls are words filed in the database; no cut-off is given here.

Assays:
HeLa [1] = test: Inhibition of colony formation in human HeLa cells assessed as reduction in number of colonies at one third of GI50 concentration measured after 7 days by crystal violet staining based analysis; format: functional, cell-based; conditions: time 7.0 day
Procedure, shortened: (§1)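 HeLa and SW1573 seeded at 400 cells/well, dosed next day at GI50/3 and GI50 for the given line. Exposed seven days, fixed in methanol, stained with 0.5% w/v crystal violet. Colonies counted by automatic image segmentation.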

SW1573 [2] = test: Growth inhibition of human SW1573 cells measured after 48 hrs by SRB colorimetric assay; format: functional
Procedure, shortened: (§2)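 NCI-based protocol with sulforhodamine B read-out. Seeded 2500 (A549, HBL-100, HeLa, SW1573), 5000 (T-47D, WiDr, SW1573/P-gp) or 7000 (BJ-hTERT) cells/well. Exposed 48 h to serial decimal dilutions, 0.001–100 μM, from 40 mM DMSO stock. GI50 by NCI formulas; mean of three or more experiments ± SD.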

WiDr = test: Growth inhibition of human WiDr cells measured after 48 hrs by SRB colorimetric assay; format: functional; procedure, shortened: as §2
[3] = Resistance factor, ratio of GI50 for growth inhibition of human SW1573 cells overexpressing P-glycoprotein measured after 48 hrs in presence of verapamil to GI50 for growth inhibition of human SW1573 cells measured after 48 hrs in presence of verapamil; format: functional
Procedure, shortened: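 SW1573 parental and P-gp-overexpressing cells given 48 h exposure to serial dilutions (0.001–100 μM) in medium containing verapamil at a final 10 μM as P-gp transport inhibitor. SRB read-out, GI50 by NCI formulas. Resistance factor taken as GI50 in SW1573/P-gp divided by GI50 in SW1573.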

HBL-100 = test: Growth inhibition of human HBL-100 cells measured after 48 hrs by SRB colorimetric assay; format: functional; procedure, shortened: as §2
HeLa [4] = test: Induction of morphological changes in human HeLa cells assessed as decrease in cell volume at 20 uM measured after 5 hrs by microscopy based analysis; format: functional
Procedure, shortened: (§3)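 HeLa and SW1573 seeded at 100,000 cells/dish. After 24 h, medium switched to phenol-red-free RPMI 1640 and 20 μM added. Label-free holotomographic 3D live imaging of a 236 × 236 μm field, 10–20 cells initially, every 3 min for 15 h. Average dry mass density measured per cell at each cycle; morphology scored against untreated cells.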

SW1573 [5] = test: Inhibition of colony formation in human SW1573 cells assessed as reduction in number of colonies at one third of GI50 concentration measured after 7 days by crystal violet staining based analysis; format: functional, cell-based; conditions: time 7.0 day; procedure, shortened: as §1
HeLa [6] = test: Growth inhibition of human HeLa cells measured after 48 hrs by SRB colorimetric assay; format: functional; procedure, shortened: as §2
BV-2 [7] = test: Antiinflammatory activity in mouse BV-2 cells assessed as restoration of […] expression level at 10 uM incubated for 24 hrs with LPS stimulation by qRT-PCR analysis; format: functional, cell-based
Procedure, shortened: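 Bv.2 microglia stimulated with LPS 200 ng/mL with or without compound at 10 μM for 24 h. Arg1 mRNA measured by qRT-PCR, Actinb as housekeeping gene, 2^-ΔΔCT method, fold change relative to basal. n ≥ 4 independent experiments in triplicate.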

HeLa [8] = test: Inhibition of colony formation in human HeLa cells assessed as reduction in number of colonies at GI50 concentration measured after 7 days by crystal violet staining based analysis; format: functional, cell-based; conditions: time 7.0 day; procedure, shortened: as §1
HeLa [9] = test: Induction of morphological changes in human HeLa cells assessed as increase in average dry mass density at 20 uM measured after 15 hrs by imaging based analysis; format: functional, cell-based; procedure, shortened: as §3
HeLa [10] = test: Induction of morphological changes in human HeLa cells assessed as release of cellular content at 20 uM measured after 12 hrs by imaging based analysis; format: functional, cell-based; procedure, shortened: as §3
BV-2 [11] = test: Protection against LPS induced inflammation in mouse BV-2 cells assessed as decrease in Tnf-alpha mRNA expression at 10 uM incubated for 24 hrs with LPS stimulation by qRT-PCR analysis
SW1573 [12] = test: Induction of morphological changes in human SW1573 cells assessed as decrease in cell volume at 20 uM measured after 5 hrs by microscopy based analysis; format: functional; procedure, shortened: as §3
[13] = molecular target: Mitogen-activated protein kinase 14 (Mus musculus) (UniProt P47811); test: Inhibition of LPS-stimulated p38 alpha phosphorylation in mouse BV-2 cells at 10 uM measured after 15 to 90 mins by Western blot analysis; format: cell-based; conditions: time 15-90 min
Chain of Mitogen-activated protein kinase 14 (Mus musculus) (P47811 whole entry): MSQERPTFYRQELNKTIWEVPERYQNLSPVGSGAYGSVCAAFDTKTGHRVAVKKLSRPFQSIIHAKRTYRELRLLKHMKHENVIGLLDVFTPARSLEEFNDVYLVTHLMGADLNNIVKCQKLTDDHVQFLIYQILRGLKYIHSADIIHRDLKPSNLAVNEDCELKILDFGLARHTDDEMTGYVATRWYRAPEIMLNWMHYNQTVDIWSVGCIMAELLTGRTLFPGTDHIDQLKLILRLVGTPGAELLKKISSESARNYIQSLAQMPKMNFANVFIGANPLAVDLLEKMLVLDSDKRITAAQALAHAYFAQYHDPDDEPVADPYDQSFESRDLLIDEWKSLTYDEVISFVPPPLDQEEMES
Procedure, shortened: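 Bv.2 cells exposed with or without LPS for 15–90 min. Protein extracts run on SDS-PAGE, blotted to PVDF, probed with anti-phospho-p38α MAPK and anti-total p38α MAPK (1:1000), ECL detection. Quantified by densitometry, mean ± SEM, n = 3.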

SW1573 [14] = test: Growth inhibition of human SW1573 cells overexpressing P-glycoprotein measured after 48 hrs in absence of verapamil by SRB colorimetric assay; format: functional
Procedure, shortened: as §2, with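 “read-out. Cells grown in RPMI 1640 with 5% FBS and 1 mM glutamine at 37 °C, 5% CO₂.” for “read-out.”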

HeLa [15] = test: Induction of morphological changes in human HeLa cells assessed as formation of apoptotic bodies at 20 uM measured after 5 hrs by microscopy based analysis; format: functional, cell-based; procedure, shortened: as §3
BV-2 [16] = test: Cytotoxicity against mouse BV-2 cells at 10 uM measured after 24 hr by crystal violet staining based analysis; format: toxicity, cell-based; conditions: bv-2, 24 h
Procedure, shortened: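 Bv.2 cells grown to 70% confluence, exposed 24 h in serum-free medium to 0.1, 1.0, 10 and 25 μM. Fixed with 1% glutaraldehyde, stained with 0.1% crystal violet, dye released in 10% acetic acid, absorbance 590 nm. Mean ± SEM, n ≥ 3 independent experiments.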

HeLa [17] = test: Induction of morphological changes in human HeLa cells assessed as signal transition to necrotic stage at 20 uM measured after 12 hrs by imaging based analysis; format: functional, cell-based; procedure, shortened: as §3
SW1573 [18] = test: Inhibition of colony formation in human SW1573 cells assessed as reduction in number of colonies at GI50 concentration measured after 7 days by crystal violet staining based analysis; format: functional, cell-based; conditions: time 7.0 day; procedure, shortened: as §1
SW1573 [19] = test: Induction of morphological changes in human SW1573 cells assessed as cell shrinkage at 20 uM measured after 5 hrs by microscopy based analysis; format: functional; procedure, shortened: as §3
HeLa [20] = test: Induction of apoptosis in human HeLa cells assessed as membrane blebbing at 20 uM measured upto 15 hrs by microscopy based analysis; format: functional, cell-based; procedure, shortened: as §3
HeLa [21] = test: Induction of morphological changes in human HeLa cells at 20 uM measured after 12 hrs by imaging based analysis
SW1573 [22] = test: Growth inhibition of human SW1573 cells overexpressing P-glycoprotein measured after 48 hrs in presence of verapamil by SRB colorimetric assay; format: functional
Procedure, shortened: as §2, with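 “read-out. Cells grown in RPMI 1640 with 5% FBS and 1 mM glutamine at 37 °C, 5% CO₂.” for “read-out.”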

SW1573 [23] = test: Induction of morphological changes in human SW1573 cells assessed as formation of apoptotic bodies at 20 uM measured after 5 hrs by microscopy based analysis; format: functional, cell-based; procedure, shortened: as §3

- GI50 (SW1573 [2]): 9.1 µM
- GI50 (HeLa [6]): 4.5 µM
- inhibition [13]: inactive
- GI50 (SW1573 [14]): 5.3 µM
- GI50 (SW1573 [22]): 11 µM
Structure (SMILES): CCCCCCCCCCCCS(=O)(=O)[C@@H]1[C@H](F)[C@@H](O)[C@H](O)[C@H]2COC(=O)N21
- inhibition (HeLa [1]): Active
- GI50 (WiDr): 20 µM
- RatioGI50 [3]: 0.7
- GI50 (HBL-100): 19 µM
- Activity (HeLa [4]): Active
- inhibition (SW1573 [5]): Active
- Activity (BV-2 [7]): Active
- inhibition (HeLa [8]): Active
- Activity (HeLa [9]): Active
- Activity (HeLa [10]): Active
- Activity (BV-2 [11]): Active
- Activity (SW1573 [12]): Active
- Activity (HeLa [15]): Active
- Activity (BV-2 [16]): Non-Toxic
- Activity (HeLa [17]): Active
- inhibition (SW1573 [18]): Active
- Activity (SW1573 [19]): Active
- Activity (HeLa [20]): Active
- Activity (HeLa [21]): Active
- Activity (SW1573 [23]): Active
